Data from ChEMBL document CHEMBL1133744, “Synthesis and biological evaluation of bombesin constrained analogues” (J Med Chem, 2000).

Experiments:
[1] = molecular target: Gastrin-releasing peptide receptor (Rattus norvegicus, UniProt P52500); experiment: In vitro binding affinity against bombesin / GRP receptors on rat pancreatic acini.
Summary of the method: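 Male Wistar rat dispersed pancreatic acini (about 1 mg/mL protein) incubated 60 min at 37 °C with 20 pM (3-[125I]iodotyrosyl15)GRP and varying analogue; pellet centrifuged at 10000g, washed twice, counted. Nonspecific binding with 10 μM unlabeled BN. Specific binding as %, mean ± SD of three experiments in duplicate.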

[2] = Binding affinity against BN (bombesin) / GRP receptors in Swiss 3T3 cells; type: cell-based, Mus musculus
Summary of the method: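 Intact Swiss 3T3 cells (seeded 10⁵/well, 24 h in serum-free medium with 0.2% BSA) incubated 1 h at 22 °C in DMEM/0.2% BSA with 20 pM (3-[125I]iodotyrosyl15)GRP and varying compound; washed with cold PBS/0.2% BSA, NaOH-solubilized, radioactivity counted. Nonspecific binding with 10 μM BN. Duplicates, at least three separate trials.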

Rattus norvegicus = organism: Rattus norvegicus; experiment: Compound was tested for stimulating amylase secretion on rat pancreatic acini.; type: functional, organism-based
Summary of the method: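 Dispersed pancreatic acini from male Wistar rats (200-300 g), about 1 mg protein/mL, incubated 30 min at 37 °C in HEPES pH 7.4 buffer with 1% BSA; amylase by Phadebas method, expressed as % of maximal BN response. Antagonism: varying analogue with 1 nM BN. Duplicate incubations.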

[3] = Compound was tested for stimulating [3H]-thymidine accumulation in Swiss 3T3 cells.; type: functional, cell-based; details: Mus musculus, NIH3T3, 24 h
Summary of the method: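 Swiss 3T3 cells seeded 10⁵/well, 24 h in medium with 0.2% BSA without serum, then 24 h in DMEM/0.2% BSA; treated 24 h at 37 °C with varying analogue alone or with 10^-7 M BN, then 0.5 μCi [3H]thymidine for 2 h; TCA-precipitable radioactivity after NaOH solubilization. Agonism tested up to 10^-6 M.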

Gastrin-releasing peptide receptor, sequence (P52500 whole entry): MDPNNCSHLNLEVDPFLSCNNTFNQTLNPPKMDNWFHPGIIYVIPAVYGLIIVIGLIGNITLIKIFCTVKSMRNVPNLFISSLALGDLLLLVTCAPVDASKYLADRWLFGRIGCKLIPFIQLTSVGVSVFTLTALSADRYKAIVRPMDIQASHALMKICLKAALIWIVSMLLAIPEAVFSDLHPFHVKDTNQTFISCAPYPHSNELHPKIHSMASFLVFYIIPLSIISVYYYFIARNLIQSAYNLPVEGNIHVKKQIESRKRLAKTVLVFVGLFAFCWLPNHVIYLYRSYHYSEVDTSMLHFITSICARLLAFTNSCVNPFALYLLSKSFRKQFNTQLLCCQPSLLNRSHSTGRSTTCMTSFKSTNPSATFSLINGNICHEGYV

## CC(C)C[C@H](NC(=O)[C@H](CC(C)C)NC(=O)[C@H](Cc1cnc[nH]1)NC(=O)CN1CC[C@H](NC(=O)[C@H](C)NC(=O)[C@H](Cc2c[nH]c3ccccc23)NC(=O)[C@H](CCC(N)=O)NC(=O)[C@H](N)Cc2ccccc2)C1=O)C(N)=O
[1]
  Ki: 225 nM

## COC(=O)[C@H](CC(C)C)NC(=O)[C@H](Cc1c[nH]cn1)NC(=O)CN1CCCC[C@H](NC(=O)[C@H](C)NC(=O)[C@H](Cc2c[nH]c3ccccc23)NC(=O)[C@H](CCC(N)=O)NC(=O)[C@H](N)Cc2ccccc2)C1=O
[2]
  Ki: 2 nM
[1]
  Ki: 5.2 nM

## CC(C)C[C@H](NC(=O)[C@H](CC(C)C)NC(=O)[C@H](Cc1c[nH]cn1)NC(=O)CN1CCCC[C@H](NC(=O)[C@H](C)NC(=O)[C@H](Cc2c[nH]c3ccccc23)NC(=O)[C@H](CCC(N)=O)NC(=O)CCc2ccc(O)cc2)C1=O)C(N)=O
[2]
  Ki: 2 nM
[1]
  Ki: 1.8 nM
Rattus norvegicus
  EC50: 0.05 nM
[3]
  EC50: 0.2 nM

## CCCCC(O)[C@@H](CC(C)C)NC(=O)[C@H](Cc1c[nH]cn1)NC(=O)CN1CCCC[C@H](NC(=O)[C@H](C)NC(=O)[C@H](Cc2c[nH]c3ccccc23)NC(=O)[C@H](CCC(N)=O)NC(=O)[C@H](N)Cc2ccccc2)C1=O (some centres undefined)
[2]
  Ki: 2 nM
[1]
  Ki: 9 nM

## COC(=O)[C@H](CC(C)C)NC(=O)[C@H](Cc1c[nH]cn1)NC(=O)CN1CCCC[C@H](NC(=O)[C@H](C)NC(=O)[C@H](Cc2c[nH]c3ccccc23)NC(=O)[C@H](CCC(N)=O)NC(=O)CCc2ccc(O)cc2)C1=O
[2]
  Ki: 1.2 nM
[1]
  Ki: 3.1 nM

## CC(C)C[C@H](NC(=O)[C@H](CC(C)C)NC(=O)[C@H](Cc1c[nH]cn1)NC(=O)CN1C(=O)[C@@H](NC(=O)[C@H](C)NC(=O)[C@H](Cc2c[nH]c3ccccc23)NC(=O)[C@H](CCC(N)=O)NC(=O)[C@H](N)Cc2ccccc2)N=C(c2ccccc2)c2ccccc21)C(N)=O
[1]
  Ki: 500 nM

## CC(C)C[C@@H](NC(=O)[C@H](Cc1c[nH]cn1)NC(=O)CN1CCCC[C@H](NC(=O)[C@H](C)NC(=O)[C@H](Cc2c[nH]c3ccccc23)NC(=O)[C@H](CCC(N)=O)NC(=O)CCc2ccc(O)cc2)C1=O)C(=O)NO
[2]
  Ki: 11 nM
[1]
  Ki: 13 nM

## CC(C)C[C@@H](NC(=O)[C@H](Cc1c[nH]cn1)NC(=O)CN1CCCC[C@H](NC(=O)[C@H](C)NC(=O)[C@H](Cc2c[nH]c3ccccc23)NC(=O)[C@H](CCC(N)=O)NC(=O)[C@H](N)Cc2ccccc2)C1=O)C(=O)NO
[2]
  Ki: 53 nM
[1]
  Ki: 127 nM

## CCCCC(O)[C@@H](CC(C)C)NC(=O)[C@H](Cc1c[nH]cn1)NC(=O)CN1CCCC[C@H](NC(=O)[C@H](C)NC(=O)[C@H](Cc2c[nH]c3ccccc23)NC(=O)[C@H](CCC(N)=O)NC(=O)CCc2ccc(O)cc2)C1=O (some centres undefined)
[2]
  Ki: 0.8 nM
[1]
  Ki: 3.8 nM

## CC(C)C[C@H](NC(=O)[C@H](CC(C)C)NC(=O)[C@H](Cc1c[nH]cn1)NC(=O)CN1CCCC[C@H](NC(=O)[C@H](C)NC(=O)[C@H](Cc2c[nH]c3ccccc23)NC(=O)[C@H](CCC(N)=O)NC(=O)[C@H](N)Cc2ccccc2)C1=O)C(N)=O
[2]
  Ki: 1 nM
[1]
  Ki: 1.7 nM
Rattus norvegicus
  EC50: 0.22 nM
[3]
  EC50: 0.02 nM

## CC(C)C[C@H](NC(=O)[C@H](CC(C)C)NC(=O)[C@H](Cc1cnc[nH]1)NC(=O)c1ccc(NC(=O)[C@H](C)NC(=O)[C@H](Cc2c[nH]c3ccccc23)NC(=O)[C@H](CCC(N)=O)NC(=O)[C@H](N)Cc2ccccc2)cc1)C(N)=O
[1]
  Ki: 2250 nM

## CC(C)C[C@H](NC(=O)[C@H](CC(C)C)NC(=O)[C@H](Cc1cnc[nH]1)NC(=O)c1ccccc1NC(=O)[C@H](C)NC(=O)[C@H](Cc1c[nH]c2ccccc12)NC(=O)[C@H](CCC(N)=O)NC(=O)[C@H](N)Cc1ccccc1)C(N)=O
[1]
  Ki: 650 nM

## CC(C)C[C@H](NC(=O)[C@H](CC(C)C)NC(=O)[C@H](Cc1cnc[nH]1)NC(=O)c1cccc(NC(=O)[C@H](C)NC(=O)[C@H](Cc2c[nH]c3ccccc23)NC(=O)[C@H](CCC(N)=O)NC(=O)[C@H](N)Cc2ccccc2)c1)C(N)=O
[1]
  Ki: 300 nM

## CC(C)C[C@H](NC(=O)[C@H](CC(C)C)NC(=O)[C@H](Cc1c[nH]cn1)NC(=O)CNC(=O)[C@@H](NC(=O)[C@H](C)NC(=O)[C@H](Cc1c[nH]c2ccccc12)NC(=O)[C@H](CCC(N)=O)NC(=O)C(N)Cc1ccccc1)C(C)C)C(N)=O (stereo in doubt) [listing 1 of 3 here]
Rattus norvegicus
  EC50: 0.03 nM
[3]
  EC50: 0.08 nM

## CC(C)C[C@H](NC(=O)[C@H](CC(C)C)NC(=O)[C@H](Cc1c[nH]cn1)NC(=O)CNC(=O)[C@@H](NC(=O)[C@H](C)NC(=O)[C@H](Cc1c[nH]c2ccccc12)NC(=O)[C@H](CCC(N)=O)NC(=O)C(N)Cc1ccccc1)C(C)C)C(N)=O (stereo in doubt) [listing 2 of 3 here]
[1]
  Ki: 3.2 nM

## CC(C)C[C@H](NC(=O)[C@H](CC(C)C)NC(=O)[C@H](Cc1c[nH]cn1)NC(=O)CNC(=O)[C@@H](NC(=O)[C@H](C)NC(=O)[C@H](Cc1c[nH]c2ccccc12)NC(=O)[C@H](CCC(N)=O)NC(=O)C(N)Cc1ccccc1)C(C)C)C(N)=O (stereo in doubt) [listing 3 of 3 here]
[2]
  Ki: 6.3 nM
